Compound activity deposited in PubChem by Sanford-Burnham Center for Chemical Genomics.
SUMO1-SIM PPI: SUMO1-SIM interaction modulation. 0.33% of 360,000 active. SUMO1 binding to a labelled peptide, TR-FRET, 1 h. inhibition, % at 20 µM. AID 602429. P63165; in the data active = inhibition above about 37%
Target sequence (P63165 whole entry, looked up): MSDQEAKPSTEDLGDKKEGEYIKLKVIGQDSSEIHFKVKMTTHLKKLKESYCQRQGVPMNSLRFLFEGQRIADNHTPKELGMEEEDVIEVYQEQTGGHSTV
STEP block: inhibitors of human striatal-enriched phosphatase STEP; 0.25% of 360,000 active; recombinant STEP, OMFP fluorogenic substrate, fluorescence; P54829; inhibition, % at 20 µM;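 active = inhibition at 20 µM, scaled per plate between control wells, above about 37%, limit read from the data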;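 also: 0% = DMSO with enzyme and substrate and 100% = substrate only without enzyme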
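Material: STEP (striatal-enriched tyrosine phosphatase) enzyme, cell-free; Compound dosing: 20 µM single dose in 1% DMSO; Technique: fluorescence read at 480 nm ex / 540 nm em; Times: reaction 20 min, ambient temperature; Medium: 50 mM Bis-Tris pH 6.0 with 2.5 mM DTT and 0.005% Tween 20; Also added: OMFP at 25 µM.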
UBC9 SUMO inh: SUMOylation inhibition | P63279 | inhibition, % at 35 µM | AID 2006 | HTRF SUMOylation assay, SAE1/SAE2 + UBC9, in vitro | 0.36% of 290,000 active; in the data active = inhibition above about 50%, passing the limit was not always enough
Target sequence (P63279 whole entry, looked up): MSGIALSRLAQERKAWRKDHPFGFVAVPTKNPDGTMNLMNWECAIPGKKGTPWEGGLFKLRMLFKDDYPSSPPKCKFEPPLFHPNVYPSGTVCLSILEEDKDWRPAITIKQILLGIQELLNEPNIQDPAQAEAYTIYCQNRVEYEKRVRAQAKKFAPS
LMPTP inh: blocks human LMPTP phosphatase. P24666. recombinant LMPTP-A, OMFP fluorogenic substrate, fluorescence intensity. inhibition, % at 20 µM. 0.22% of 360,000 active. AID 651560;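 active = compounds that cut the enzyme signal by at least half of the control window in the single-dose screen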;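 also: plate controls were DMSO wells with enzyme plus substrate for no effect and substrate without enzyme for full effect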
Target sequence (P24666 whole entry, looked up): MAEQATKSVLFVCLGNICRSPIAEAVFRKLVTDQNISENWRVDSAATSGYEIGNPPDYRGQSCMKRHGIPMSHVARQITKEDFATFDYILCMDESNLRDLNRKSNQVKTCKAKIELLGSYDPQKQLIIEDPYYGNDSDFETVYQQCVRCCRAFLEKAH
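Buffer or medium: Bis-Tris pH 6.0, DTT, detergent; Assay system: LMPTP-A enzyme; Quantity: 0.625 nM enzyme; Detection: endpoint fluorescence intensity; Times: 50 min dark incubation at room temperature; Controls: substrate-only low control, DMSO enzyme-plus-substrate high control; Doses: single 20 µM dose; Read-out: percent inhibition versus substrate-only and uninhibited controls; Reagent: 400 µM OMFP.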
DNMT1 inh: inhibitors of human DNMT1; P26358; DNMT1 molecular beacon, Hinp1I cleavage, fluorescence; inhibition (reported as % activation of signal), % at 10 µM; 0.83% of 360,000 active; AID 588458; in the data active = inhibition above about 50%
Scp-1 inhibitor: Scp-1 (human) phosphatase inhibition; 0.88% of 340,000 active; Recombinant Scp1, phosphopeptide, malachite green phosphate absorbance; Q9GZU7; inhibition, % at 20 µM;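 active = inhibition above about 50% at 20 µM, limit read from the data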;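 also: plate controls were DMSO wells with enzyme for no effect and wells lacking enzyme for full effect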
Target sequence (Q9GZU7 76-261 limits assumed): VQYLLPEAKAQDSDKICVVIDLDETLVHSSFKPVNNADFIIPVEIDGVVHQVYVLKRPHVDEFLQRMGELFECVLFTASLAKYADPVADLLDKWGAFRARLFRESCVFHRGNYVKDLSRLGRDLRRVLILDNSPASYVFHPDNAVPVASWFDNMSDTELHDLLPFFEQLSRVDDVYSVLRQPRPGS
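Material – SCP-1 phosphatase catalytic domain, residues 76-261 · Buffer or medium – Acidic Tris acetate buffer with magnesium and detergent · Also added – Phospho 17-mer peptide substrate · Compound – single 20 µM dose, 1% DMSO · Times – 45 min room-temperature reaction, 5 min colour, 30 min stabiliser · Technique – Phosphate-binding colour reagent, absorbance read at 630 nm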
DNMT1 interf DR: counter-screen for DNMT1 inhibitors: spectral interference, dose response; 200 tested, under 10 active; IC50, µM; molecular beacon fluorescence; AID 602382; shares compounds with DNMT1 inh; call rule not given here
DNMT1 inh conf: confirmation of human DNMT1 inhibitors; shares compounds with DNMT1 inh; DNMT1 molecular beacon HinP1I cleavage, fluorescence; inhibition, % at 10 µM; 8% of 2,300 active;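 active = average inhibition of at least 30% in the single-concentration confirmation test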
Beacon interf: shows spectral interference in the DNMT1 beacon assay. shares compounds with DNMT1 inh. DNMT1 molecular beacon spectral interference counterscreen, fluorescence 485/520. activation (fluorescence interference), % at 10 µM. 1% of 2,300 active. AID 602387;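 active = activation of at least 30% at 10 µM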;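 also: DNMT1 catalytic domain with a HinP1I cleavage step and a FAM/dabcyl DNA beacon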
Numbers without * were called inactive; · = not tested or not shown. Only some compounds are listed: those with a hit (about 1.9% of all), similar ones and a draw of the others.

SMILES	SUMO1-SIM PPI	STEP block	UBC9 SUMO inh	LMPTP inh	DNMT1 inh	Scp-1 inhibitor	DNMT1 inh conf	Beacon interf	others
CCN(CC)CCNc1nc2cc(OC)c(OC)cc2c2nc(-c3ccccc3)nn12	12	4	19	4	67*	-7	26	-4	DNMT1 interf DR=>99
CCCN1CCN(CCCNC(=O)Cn2cc3c(n2)CCCC3)CC1	3	-1	17	-6	-3	-8	·	·
CCCCN1CC(COC)Oc2cccc(F)c2S1(=O)=O (stereo not drawn)	14	-1	·	-1	7	-11	·	·
COc1cccc(NC(=S)NCCC(c2ccccc2)c2ccccc2)c1	1	1	-7	5	56*	-7	9	9
OC[C@@H]1[C@@H](c2ccc(F)cc2)C(c2cccc(Cl)c2)=NN1c1ccccc1	2	-1	·	3	-18	-1	·	·
CC1=NN(c2nc(N)nc(/C(C#N)=C/c3ccc([N+](=O)[O-])o3)n2)C(C)(C)C1	-13	7	·	3	54*	64*	2	0
COc1cc(/C=C2/C(=O)NN(c3cccc(Cl)c3)C2=O)cc(OC)c1O	-25	4	-12	1	-3	13	·	·
CCN1CCc2c(sc(NC(=O)c3ccc(S(=O)(=O)N(C)CC4CCCO4)cc3)c2C(N)=O)C1 (stereo not drawn)	-8	-2	9	2	-1	-2	·	·
CCCn1c(C)nc2c(c1=O)c1nc3ccccc3nc1n2CCC1=CCCCC1	-11	3	26	1	-1	3	·	·
O=C(N/N=C/c1coc2ccccc2c1=O)c1ccncc1	-4	2	10	0	0	-5	·	·
CCCCn1c(N)c(N(CCC(C)C)C(=O)c2ccc(-c3ccc([N+](=O)[O-])cc3)o2)c(=O)[nH]c1=O	-9	2	·	-4	84*	-7	0	7
C/C(=N\NC(=O)c1cc(O)cc(O)c1)c1ccc(NC(=O)Cc2ccccc2)cc1	78*	98*	·	69*	85*	87*	51*	-2	DNMT1 interf DR=>99
COc1ccccc1-c1nnc(NC(=O)c2ccc3c(c2)OCO3)s1	2	0	15	3	55*	-4	2	-5
CCc1cc2c(=O)n3c(nc2s1)-c1[nH]c2ccc(OC)cc2c1CC3	-2	1	0	2	76*	2	5	5
Clc1ccc2c(N/N=C/c3cccc(Br)c3)ccnc2c1	1	6	-28	3	80*	-17	4	3
O=[N+]([O-])c1ccccc1/C=C/C=N/n1c(-c2cc(-c3ccccc3)n[nH]2)n[nH]c1=S	11	7	·	-10	53*	15	20	-4
CCOC(=O)CCCCC(=O)NC(CO)C(=O)NC (stereo not drawn)	0	0	12	0	59*	-6	2	5
C#Cc1ccc([C@@H]2C=C(C(=O)NCc3ccccc3)O[C@H](OCCCCO)C2)cc1	3	0	·	5	54*	20	3	3
CCc1nc2ccc(C(=O)Nc3cccc(OCC(=O)N(C)C)c3)cn2c1N(C)Cc1cc2ccccc2s1	-2	3	·	5	-16	·	·	·
COc1ccccc1C(=O)NC(=S)Nc1ccc(N2CCCC2)cc1	9	2	6	4	68*	8	5	4
CCOC(=O)c1sc(NC(=O)Nc2ccccc2F)nc1C	-1	2	7	-1	4	-5	·	·
Cc1ccc(CN2CC(C(=O)Nc3nc(C)cs3)CC2=O)cc1 (stereo not drawn)	-2	0	·	0	1	·	·	·
O=C(O)c1ccc(-n2cccc2/C=N\NC(=O)c2cc3cc(Br)ccc3o2)cc1	84*	14	43	23	102*	80*	75*	-3	DNMT1 interf DR=>99
CC(=O)c1ccc(N(C(=O)c2csnn2)C(C(=O)NC2CCCC2)c2ccccc2)cc1 (stereo not drawn)	3	2	6	-1	1	6	·	·
Cc1ccc(-c2cc(C(=O)Nc3sc4c(c3C(=O)NCc3ccco3)CCC4)[nH]n2)c(O)c1	7	2	-22	11	-10	-4	·	·
SMILES	SUMO1-SIM PPI	STEP block	UBC9 SUMO inh	LMPTP inh	DNMT1 inh	Scp-1 inhibitor	DNMT1 inh conf	Beacon interf	others
O=C(Nc1cccc(Cl)c1)c1csc([C@@H]2C[C@H](O)[C@@H](CO)O2)n1	1	-2	·	1	2	·	·	·
OC[C@@H]1CN(Cc2ccc3c(c2)OCO3)C[C@H](n2cnc3c(NCc4ccc(F)cc4)ncnc32)O1	-3	-3	·	0	-3	·	·	·
CCOC(=O)/C=c1\s/c(=C\c2ccc3cc(OC)ccc3c2)c(=O)n1CC(=O)NCC1CCCO1 (stereo not drawn)	-1	-3	33	-1	58*	-8	7	-1
Cn1c(NC(=O)c2ccccc2)cc(=O)n(C)c1=O	4	0	16	-1	5	0	·	·
C[n+]1ccccc1/C=C/c1c(F)cccc1F	-30	-4	15	-1	1	12	·	·
O=C(CNC(=O)/C=C/c1ccco1)N=Nc1c(O)[nH]c2ccccc12	105*	98*	15	72*	93*	93*	82*	-3	DNMT1 interf DR=>99
CC(NC(=O)COC(=O)CCN1C(=O)C2CC=CCC2C1=O)c1ccc(Br)cc1 (stereo not drawn)	0	0	·	0	0	-7	·	·
CCOc1ccccc1C(=O)NCC(=O)NNC(=O)c1cccc(S(=O)(=O)Nc2ccc(OC)cc2)c1	8	2	·	-1	-2	13	·	·
CCCOc1ccc(Cc2nn3c(=O)/c(=C/c4ccco4)sc3nc2=O)cc1	8	6	31	6	86*	31	5	4
COc1ccc(NC(=O)c2cc(-c3ccco3)nc3ccccc23)cn1	-5	4	·	14	49	67*	2	0
CCCCn1c(N)c(N(CC(C)C)C(=O)c2ccc(-c3ccc([N+](=O)[O-])cc3)o2)c(=O)[nH]c1=O	-20	-4	·	-3	1	-1	·	·
CCOC(=O)/C=c1/s/c(=C/c2ccc3cc(OC)ccc3c2)c(=O)n1CC(=O)NCc1ccc2c(c1)OCO2	13	-5	·	2	54*	-10	1	4
C#CCn1c(=NC(=O)c2ccc(Br)s2)sc2cccc(OC)c21	-20	2	-1	6	52*	-17	0	-6
N#Cc1ccc(CSc2nnc(NC(=O)CCc3nc4ccccc4c(=O)[nH]3)s2)cc1	8	1	·	1	68*	-4	0	-5
